These results are taken from ChEMBL document CHEMBL1148762, “Lysosome and HER3 (ErbB3) selective anticancer agent kahalalide F: semisynthetic modifications and antifungal lead-exploration studies” (J Med Chem, 2007).

The test system of one experiment is Aspergillus fumigatus. As to the kind of experiment: Antimicrobial activity against Aspergillus fumigatus ATCC 90906. It counts as functional, organism-based.
The next experiment deals with Candida albicans. As to the kind of experiment: Antimicrobial activity against Candida albicans ATCC 90028. It counts as functional, organism-based.
In experiment [1] the test system is Mycobacterium intracellulare. Kind of experiment: Antimicrobial activity against Mycobacterium intracellular ATCC 23068. It counts as functional, organism-based.
For the next experiment, the system named is Cryptococcus neoformans. As to the kind of experiment: Antimicrobial activity against Cryptococcus neoformans ATCC 90113. It counts as functional, organism-based.
The subject of the next experiment is HT-29. Kind of experiment: Cytotoxicity against human HT29 cells. It counts as functional. The gist of the method: (§1)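 NCI Developmental Therapeutics Program cell panel. GI50 is the concentration that reduces growth of treated cells to half that of untreated controls. TGI is the concentration that completely halts growth.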
The subject of a further experiment is COLO 205. As to the kind of experiment: Cytotoxicity against human COLO205 cells. It counts as functional. In short, it runs like this:
as §1

A further experiment has as its system A549. Kind of experiment: Cytotoxicity against human A549 cells. It counts as functional. The gist of the method: as §1
Another experiment has as its system KM12. Kind of experiment: Cytotoxicity against human KM12 cells. It counts as functional. The gist of the method: as §1
The test system of the next experiment is UACC-257. As to the kind of experiment: Cytotoxicity against human UACC257 cells. It counts as functional. In short, it runs like this: as §1
The next experiment has as its system HCC 2998. As to the kind of experiment: Cytotoxicity against human HCC2998 cells. It counts as functional. The gist of the method:
as §1

The next experiment concerns DU-145. As to the kind of experiment: Cytotoxicity against human DU145 cells. It counts as functional. In short, it runs like this: as §1
A further experiment deals with ACHN. Kind of experiment: Cytotoxicity against human ACHN cells. It counts as functional. The gist of the method: as §1
The test system of the next experiment is PC-3. Kind of experiment: Cytotoxicity against human PC3 cells. It counts as functional. The gist of the method: as §1
The test system of another experiment is RPMI-8226. As to the kind of experiment: Cytotoxicity against human RPMI8226 cells. It counts as functional. The gist of the method:
as §1

In the next experiment the test system is HCT-15. As to the kind of experiment: Cytotoxicity against human HCT15 cells. It counts as functional. In short, it runs like this: as §1
In another experiment the test system is SNB-75. Kind of experiment: Cytotoxicity against human SNB75 cells. It counts as functional. The gist of the method:
as §1

In the next experiment the test system is NCI-H322M. Kind of experiment: Cytotoxicity against human NCI-H322M cells. It counts as functional. The gist of the method:
as §1

The next experiment deals with Hs-578T. As to the kind of experiment: Cytotoxicity against human HS578T cells. It counts as functional. The gist of the method:
as §1

Another experiment relates to SK-OV-3. Kind of experiment: Cytotoxicity against human SK-OV3 cells. It counts as functional. The gist of the method: as §1
The subject of experiment [2] is Mycobacterium tuberculosis. As to the kind of experiment: Antibacterial activity against Mycobacterium tuberculosis H37Rv at 16 ug/mL by micro plate alamar blue assay. It counts as functional. In short, it runs like this:
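M. tuberculosis H37Rv ATCC 27294 grown in BACTEC 12B medium; microplate Alamar blue assay (MABA). Primary screen at a single concentration of 16 µg/mL, read as percent inhibition.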

By IC50 is commonly meant the concentration needed to halve the response being measured. A higher IC50 goes with a need for much substance. `C/C=C1\NC(=O)[C@H](Cc2ccccc2)NC(=O)[C@@H](C(C)C)NC(=O)[C@@H]([C@@H](C)CC)NC(=O)[C@H](NC(=O)[C@H](NC(=O)[C@H](CCCN)NC(=O)[C@H]2CCCN2C(=O)[C@H](NC(=O)[C@@H](NC(=O)[C@@H](NC(=O)[C@H](NC(=O)CCCC(C)C)C(C)C)C(C)=O)C(C)C)C(C)C)[C@@H](C)CC)[C@@H](C)OC(=O)[C@H](C(C)C)NC1=O`: the concentration for half-maximal inhibition (IC50) in the experiment on Aspergillus fumigatus is above 13.6 µM; in the experiment with Candida albicans, 12.4 µM; in [1] it was above 20 µM; with Cryptococcus neoformans, 4.34 µM.

As usually defined, the GI50 is the concentration giving 50% growth inhibition. What is called TGI is the concentration giving total growth inhibition. Low readings indicate more potent growth arrest, high ones less potent growth arrest. As to `CC(=O)O[C@H]1C(=O)[C@@]2(C)[C@H]([C@H](OC(=O)c3ccccc3)[C@]3(O)C[C@H](OC(=O)[C@H](O)[C@@H](NC(=O)c4ccccc4)c4ccccc4)C(C)=C1C3(C)C)[C@]1(OC(C)=O)CO[C@@H]1C[C@@H]2O` [PACLITAXEL], the GI50 worked out at 0.002 µM with HT-29; 0.003 µM with COLO 205; 0.004 µM in the experiment on A549; 0.004 µM in the experiment with KM12; 0.04 µM with UACC-257; 0.003 µM in the experiment with HCC 2998. Further, the GI50 was found to be 0.005 µM in the experiment with DU-145; 0.398 µM in the experiment on ACHN; 0.004 µM with PC-3; 0.002 µM with RPMI-8226; 0.158 µM with HCT-15; 0.004 µM in the experiment with SNB-75. Further, the GI50 was 0.013 µM with NCI-H322M, 0.003 µM with Hs-578T and 0.008 µM in the experiment on SK-OV-3. In addition, the TGI in the experiment on HT-29 was 0.251 µM; with COLO 205 it was 0.316 µM; in the experiment with A549, 25.1 µM; with KM12 it was 15.8 µM; in the experiment with UACC-257, 25.1 µM; in the experiment with HCC 2998 it was 0.126 µM. The TGI in the experiment with DU-145 turned out to be 0.794 µM; with ACHN it was 12.6 µM; with PC-3 it was 10 µM; in the experiment on RPMI-8226, 5.01 µM; in the experiment on HCT-15, 15.8 µM; with SNB-75, 0.126 µM. The TGI with NCI-H322M was 6.31 µM; with Hs-578T, 0.1 µM; with SK-OV-3, 15.8 µM.

Regarding `C/C=C1\NC(=O)[C@H](Cc2ccccc2)NC(=O)[C@@H](C(C)C)NC(=O)[C@@H]([C@@H](C)CC)NC(=O)[C@H](NC(=O)[C@H](NC(=O)[C@H](CCCN(CCCCCC)CCCCCC)NC(=O)[C@H]2CCCN2C(=O)[C@H](NC(=O)[C@@H](NC(=O)[C@@H](NC(=O)[C@H](NC(=O)CCCC(C)C)C(C)C)[C@@H](C)O)C(C)C)C(C)C)[C@@H](C)CC)[C@@H](C)OC(=O)[C@H](C(C)C)NC1=O`, the half-maximal inhibitory concentration (IC50) with Aspergillus fumigatus is above 12.2 µM; in the experiment with Candida albicans it was above 12.2 µM; in [1], above 20 µM; in the experiment with Cryptococcus neoformans, 6.71 µM.

In general, inhibition refers to how much of the control response was suppressed. Higher therefore signals a response far below the control. For `C/C=C(\NC(=O)[C@H](Cc1ccccc1)NC(=O)[C@H](NC(=O)[C@H](NC(=O)[C@H](NC(=O)[C@H](NC(=O)[C@H](CCCN)NC(=O)[C@H]1CCCN1C(=O)[C@H](NC(=O)[C@@H](NC(=O)[C@@H](NC(=O)[C@H](NC(=O)CCCC(C)C)C(C)C)[C@@H](C)O)C(C)C)C(C)C)[C@@H](C)CC)[C@@H](C)O)[C@@H](C)CC)C(C)C)C(=O)N[C@H](C(=O)O)C(C)C` [KAHALALIDE G], the IC50 (in the experiment on Aspergillus fumigatus; in the experiment with Candida albicans; in [1]; in the experiment on Cryptococcus neoformans) was above 13.4 µM throughout. The compound also came in with an inhibition at 16 µg/mL in experiment [2] of 29%.

Consider `C/C=C1\NC(=O)[C@H](Cc2ccccc2)NC(=O)[C@@H](C(C)C)NC(=O)[C@@H]([C@@H](C)CC)NC(=O)[C@H](NC(=O)[C@H](NC(=O)[C@H](CCCN(Cc2ccc(F)cc2)Cc2ccc(F)cc2)NC(=O)[C@H]2CCCN2C(=O)[C@H](NC(=O)[C@@H](NC(=O)[C@@H](NC(=O)[C@H](NC(=O)CCCC(C)C)C(C)C)[C@@H](C)O)C(C)C)C(C)C)[C@@H](C)CC)[C@@H](C)OC(=O)[C@H](C(C)C)NC1=O`, for which the concentration for half-maximal inhibition (IC50) (in the experiment with Aspergillus fumigatus; in the experiment with Candida albicans; in experiment [1]; in the experiment on Cryptococcus neoformans) was above 11.8 µM throughout.
